The source of these data is ChEMBL document CHEMBL3414422, “Synthesis of new steroidal inhibitors of P-glycoprotein-mediated multidrug resistance and biological evaluation on K562/R7 erythroleukemia cells” (J Med Chem, 2015).

One data set has as its system K562/R7. Description: Inhibition of p-gp (unknown origin) in doxorubicin-resistant human K562/R7 cells assessed as increase in daunorubicin accumulation measured as fluorescence ratio at 10 uM incubated for 1 hr with 10 uM daunorubicin by flow cytometry relative to control. Format: cell-based. The procedure, abridged:
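Resistant K562/R7 cells ([…]) incubated 1 h at 37 °C in RPMI 1640 with daunorubicin 10 µM, with or without steroid at 10 µM; intracellular fluorescence read by flow cytometry. Accumulation index = daunorubicin fluorescence ratio with/without modulator. Cyclosporin A as positive control. Duplicates, at least three separate experiments.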
In general terms: In flow cytometry, cells or beads pass a laser one at a time.

The nature of data set [1]: Intrinsic cytotoxicity against human K562 cells assessed as cell survival […] by MTT assay. Format: cell-based. The settings on record: read-out: Survival.

The structures appear in SMILES notation.

In the case of `COC(=O)CCC(C)[C@H]1CC[C@H]2[C@@H]3[C@H](OC4CCCCO4)C[C@@H]4CC(=O)CC[C@]4(C)[C@H]3C[C@H](OC3CCCCO3)[C@]12C` (mixture of isomers), the Ratio in the data set on K562/R7 was 3.5. Further, in data set [1], the viability turned out to be 63.2%. In the case of `CC(=O)[C@H]1CC[C@H]2[C@@H]3CC[C@@H]4CC(=O)CC[C@]4(C)[C@H]3CC[C@]12C`, the Ratio with K562/R7 was 1.2. Regarding `CC(=O)[C@H]1CC[C@H]2[C@@H]3[C@H](OC(=O)c4ccccc4)C[C@@H]4CC(=O)CC[C@]4(C)[C@H]3CC[C@]12C`, the Ratio with K562/R7 stood at 2.2. Still for that read-out and setting: then `CC(=O)[C@@]1(O)CC[C@H]2[C@@H]3CC[C@@H]4CC(=O)CC[C@]4(C)[C@H]3[C@H](O)C[C@@]21C`, with 1. With `COC(=O)CCC(C)[C@H]1CC[C@H]2[C@@H]3[C@H](OC(=O)c4ccccc4)C[C@@H]4CC(=O)CC[C@]4(C)[C@H]3C[C@H](O[C@H]3CCCCO3)[C@]12C` (some centres undefined), the Ratio with K562/R7 is 2.7. The viability in data set [1] worked out at 53.5%. As for `CC(=O)[C@H]1CC[C@H]2[C@@H]3CC[C@@H]4CC(=O)CC[C@]4(C)[C@H]3[C@H](O[C@@H]3CCCCO3)C[C@]12C`, the Ratio in the data set with K562/R7 amounted to 2.5. In the case of `COC(=O)CCC(C)[C@H]1CC[C@H]2[C@@H]3[C@H](O[C@H]4CCCCO4)C[C@@H]4CC(=O)CC[C@]4(C)[C@H]3C[C@H](OC(=O)c3ccccc3)[C@]12C` (some centres undefined), in the data set with K562/R7, the Ratio was found to be 3.3. In addition, the viability in data set [1] was 44.6%.

For the molecule `CC(=O)[C@H]1CC[C@H]2[C@@H]3CC[C@@H]4CC(=O)CC[C@]4(C)[C@H]3[C@H](O[C@H]3CCCCO3)C[C@]12C`, in the data set on K562/R7, the Ratio amounted to 2.5. Still for that read-out and setting: then `CC(=O)[C@@]1(O[C@@H]2CCCCO2)CC[C@H]2[C@@H]3CC[C@@H]4CC(=O)CC[C@]4(C)[C@H]3CC[C@@]21C`, with 2.3; and `C[C@]12CC[C@H]3[C@@H](CCC4=CC(=O)CC[C@@]43C)[C@@H]1CC[C@@H]2C(=O)COC1CCCCO1` (mixture of isomers), with 1.6. With `COCCCC(C)[C@H]1CC[C@H]2[C@@H]3[C@H](OC(=O)c4ccccc4)C[C@@H]4CC(=O)CC[C@]4(C)[C@H]3C[C@H](O[C@@H]3CCCCO3)[C@]12C` (some centres undefined), the Ratio in the data set with K562/R7 is 2.4. Also, in data set [1], the viability was determined as 54.4%.

Regarding `CC(=O)[C@H]1CC[C@H]2[C@H]3[C@H]([C@H](OC(=O)c4ccccc4)C[C@]12C)[C@@]1(C)CCC(=O)C[C@H]1C[C@H]3O[C@@H]1CCCCO1`, the Ratio in the data set with K562/R7 came to 2.8. In addition, the viability in data set [1] amounted to 61.5%.

In the case of `CC(=O)[C@H]1CC[C@H]2[C@@H]3CCC4=CC(=O)CC[C@]4(C)[C@H]3CC[C@]12C` [PROGESTERONE], the Ratio in the data set on K562/R7 was found to be 1.2. Further, in data set [1], the viability amounted to 81.6%. In the case of `CC(=O)[C@H]1CC[C@H]2[C@H]3[C@H]([C@H](O[C@H]4CCCCO4)C[C@]12C)[C@@]1(C)CCC(=O)C[C@@H]1C[C@H]3OC(=O)c1ccccc1`, the Ratio with K562/R7 came out at 2.3. In the case of `COCCCC(C)[C@H]1CC[C@H]2[C@@H]3[C@H](O[C@H]4CCCCO4)C[C@@H]4CC(=O)CC[C@]4(C)[C@H]3C[C@H](OC(=O)c3ccccc3)[C@]12C` (some centres undefined), in the data set on K562/R7, the Ratio was 3.1. In data set [1], the viability was 56.3%.

Take `COCCCC(C)[C@H]1CC[C@H]2[C@@H]3[C@H](OC(=O)c4ccccc4)C[C@@H]4CC(=O)CC[C@]4(C)[C@H]3C[C@H](OC(=O)c3ccccc3)[C@]12C` (some centres undefined): the Ratio in the data set on K562/R7 turned out to be 1.7. Moreover, in data set [1], the viability was 50.7%. The matching figures for `CC(=O)[C@@]1(O[C@@H]2CCCCO2)CC[C@H]2[C@@H]3CC[C@@H]4CC(=O)CC[C@]4(C)[C@H]3[C@H](O[C@H]3CCCCO3)C[C@@]21C`: 2.5 and 67.9%.

Turning to `COC(=O)CCC(C)[C@H]1CC[C@H]2[C@@H]3[C@H](O[C@@H]4CCCCO4)C[C@@H]4CC(=O)CC[C@]4(C)[C@H]3C[C@H](OC(=O)c3ccccc3)[C@]12C` (some centres undefined), the Ratio with K562/R7 was 2.9. Also, the viability in data set [1] is 51.3%. The matching figures for `CC#C[C@]1(O)CC[C@H]2[C@@H]3CCC4=CC(=O)CCC4=C3[C@@H](c3ccc(N(C)C)cc3)C[C@@]21C` [MIFEPRISTONE]: 2.4 and 95.6%. As for `CC(=O)[C@H]1CC[C@H]2[C@H]3[C@H]([C@H](OC(=O)c4ccccc4)C[C@]12C)[C@@]1(C)CCC(=O)C[C@H]1C[C@H]3O`, the Ratio in the data set on K562/R7 is 2.3. Further, in data set [1], the viability is 81.1%.

With `CC(=O)[C@H]1CC[C@H]2[C@H]3[C@H]([C@H](O[C@@H]4CCCCO4)C[C@]12C)[C@@]1(C)CCC(=O)C[C@H]1C[C@H]3OC1CCCCO1` (mixture of isomers), in the data set with K562/R7, the Ratio was 2.6. In data set [1], the viability is 86.7%. Regarding `CC(=O)[C@@]1(O[C@@H]2CCCCO2)CC[C@H]2[C@@H]3CCC4=CC(=O)CC[C@]4(C)[C@H]3CC[C@@]21C`, the Ratio in the data set with K562/R7 amounted to 2.4.

Turning to `CC(=O)[C@H]1CC[C@H]2[C@@H]3CCC4=CC(=O)CC[C@]4(C)[C@H]3[C@H](O[C@H]3CCCCO3)C[C@]12C`, in the data set with K562/R7, the Ratio was found to be 2.4.

In the case of `CC(=O)[C@H]1CC[C@H]2[C@@H]3CC[C@@H]4CC(=O)CC[C@]4(C)[C@H]3[C@H](O)C[C@]12C`, the Ratio in the data set on K562/R7 was 1. In the case of `CC(=O)[C@H]1CC[C@H]2[C@H]3[C@H]([C@H](O)C[C@]12C)[C@@]1(C)CCC(=O)C[C@H]1C[C@H]3OC(=O)c1ccccc1`, in the data set with K562/R7, the Ratio is 1.4. The viability in data set [1] came out at 92.9%. Consider `COCO[C@H]1C[C@H]2[C@@H]([C@H](OC(=O)c3ccccc3)C[C@@H]3CC(=O)CC[C@@]32C)[C@@H]2CC[C@H](C(C)CCC(=O)OC)[C@@]12C` (some centres undefined), for which the Ratio in the data set on K562/R7 worked out at 2.9. The viability in data set [1] worked out at 49.7%. `COCCCC(C)[C@H]1CC[C@H]2[C@@H]3[C@H](OC(=O)c4ccccc4)C[C@@H]4CC(=O)CC[C@]4(C)[C@H]3C[C@H](O[C@H]3CCCCO3)[C@]12C` (some centres undefined): in the data set with K562/R7, the Ratio was found to be 2.2. The viability in data set [1] was found to be 75.8%.

With `COCO[C@@H]1C[C@@H]2CC(=O)CC[C@]2(C)[C@H]2C[C@H](O)[C@]3(C)[C@@H](C(C)CCC(=O)OC)CC[C@H]3[C@H]12` (some centres undefined), the Ratio in the data set with K562/R7 was 1.8. Also, the viability in data set [1] was 95.7%. Turning to `COCCCC(C)[C@H]1CC[C@H]2[C@@H]3[C@H](O[C@@H]4CCCCO4)C[C@@H]4CC(=O)CC[C@]4(C)[C@H]3C[C@H](OC(=O)c3ccccc3)[C@]12C` (some centres undefined), the Ratio in the data set with K562/R7 stood at 3.4. Besides, in data set [1], the viability was 51%. For the molecule `CC(=O)[C@@]1(O)CC[C@H]2[C@@H]3CCC4=CC(=O)CC[C@]4(C)[C@H]3CC[C@@]21C`, the Ratio with K562/R7 came out at 1. Take `CC(=O)[C@H]1CC[C@H]2[C@H]3[C@H]([C@H](OC(=O)c4ccccc4)C[C@]12C)[C@@]1(C)CCC(=O)C[C@H]1C[C@H]3O[C@H]1CCCCO1`: the Ratio in the data set on K562/R7 was determined as 2.6. Moreover, the viability in data set [1] is 70.5%. The corresponding values for `COC(=O)CCC(C)[C@H]1CC[C@H]2[C@@H]3[C@H](OC(=O)c4ccccc4)C[C@@H]4CC(=O)CC[C@]4(C)[C@H]3C[C@H](OC(=O)c3ccccc3)[C@]12C` (some centres undefined) are 1.5 and 57.3%. Take `CC(=O)[C@H]1CC[C@H]2[C@@H]3CCC4=CC(=O)CC[C@]4(C)[C@H]3[C@H](O)C[C@]12C`: in the data set on K562/R7, the Ratio amounted to 1. Still for that read-out and setting: then `CC(=O)[C@@]1(O[C@H]2CCCCO2)CC[C@H]2[C@@H]3CCC4=CC(=O)CC[C@]4(C)[C@H]3CC[C@@]21C`, with 2.8.

Take `CC(=O)[C@H]1CC[C@H]2[C@H]3[C@H]([C@H](O[C@@H]4CCCCO4)C[C@]12C)[C@@]1(C)CCC(=O)C[C@H]1C[C@H]3OC(=O)c1ccccc1`: the Ratio in the data set with K562/R7 came to 2.9. The viability in data set [1] was 80.8%. With `CC(=O)[C@H]1CC[C@H]2[C@H]3[C@H]([C@H](OC(=O)c4ccccc4)C[C@]12C)[C@@]1(C)CCC(=O)C[C@H]1C[C@H]3OC(=O)c1ccccc1`, in the data set with K562/R7, the Ratio was determined as 2.5. Moreover, in data set [1], the viability amounted to 66.4%.

On to `CC(=O)[C@H]1CC[C@H]2[C@@H]3[C@H](OC4CCCCO4)C[C@@H]4CC(=O)CC[C@]4(C)[C@H]3CC[C@]12C` (mixture of isomers), for which, in the data set with K562/R7, the Ratio was 2.4. Same read-out and setting: then `CC(=O)[C@H]1CC[C@H]2[C@H]3[C@H]([C@H](O)C[C@]12C)[C@@]1(C)CCC(=O)C[C@H]1C[C@H]3O`, with 1.1; and `CC(=O)[C@@]1(O)CC[C@H]2[C@@H]3CC[C@@H]4CC(=O)CC[C@]4(C)[C@H]3CC[C@@]21C`, with 1.1.

Take `COC(=O)CCC(C)[C@H]1CC[C@H]2[C@@H]3[C@H](O)C[C@@H]4CC(=O)CC[C@]4(C)[C@H]3C[C@H](O)[C@]12C` (some centres undefined): the Ratio with K562/R7 amounted to 1.5. For `CC(=O)[C@H]1CC[C@H]2[C@H]3[C@H]([C@H](O[C@@H]4CCCCO4)C[C@]12C)[C@@]1(C)CCC(=O)C[C@@H]1C[C@H]3OC(=O)c1ccccc1`, the Ratio with K562/R7 was found to be 2.4. Moreover, the viability in data set [1] was 77.8%. The corresponding values for `COC(=O)CCC(C)[C@H]1CC[C@H]2[C@@H]3[C@H](OC(=O)c4ccccc4)C[C@@H]4CC(=O)CC[C@]4(C)[C@H]3C[C@H](O[C@@H]3CCCCO3)[C@]12C` (some centres undefined) are 2.1 and 56.4%.

On to `CC(=O)[C@H]1CC[C@H]2[C@@H]3CC[C@H]4CC(=O)CC[C@]4(C)[C@H]3CC[C@]12C`, for which the Ratio in the data set with K562/R7 stood at 1. As to `CC(=O)[C@@]1(O[C@H]2CCCCO2)CC[C@H]2[C@@H]3CC[C@@H]4CC(=O)CC[C@]4(C)[C@H]3CC[C@@]21C`, the Ratio with K562/R7 stood at 2.4. Consider `COc1ccc(CCN(C)CCCC(C#N)(c2ccc(OC)c(OC)c2)C(C)C)cc1OC` (centres undefined), for which the viability in data set [1] was 93.3%.
